Calls of active or inactive are those of the source. The calls are words filed in the database; no cut-off is given here.

The target in assay [1] is T1, Toll-like receptor 3 (Mus musculus) (UniProt Q99MB1).
T1 sequence (whole entry): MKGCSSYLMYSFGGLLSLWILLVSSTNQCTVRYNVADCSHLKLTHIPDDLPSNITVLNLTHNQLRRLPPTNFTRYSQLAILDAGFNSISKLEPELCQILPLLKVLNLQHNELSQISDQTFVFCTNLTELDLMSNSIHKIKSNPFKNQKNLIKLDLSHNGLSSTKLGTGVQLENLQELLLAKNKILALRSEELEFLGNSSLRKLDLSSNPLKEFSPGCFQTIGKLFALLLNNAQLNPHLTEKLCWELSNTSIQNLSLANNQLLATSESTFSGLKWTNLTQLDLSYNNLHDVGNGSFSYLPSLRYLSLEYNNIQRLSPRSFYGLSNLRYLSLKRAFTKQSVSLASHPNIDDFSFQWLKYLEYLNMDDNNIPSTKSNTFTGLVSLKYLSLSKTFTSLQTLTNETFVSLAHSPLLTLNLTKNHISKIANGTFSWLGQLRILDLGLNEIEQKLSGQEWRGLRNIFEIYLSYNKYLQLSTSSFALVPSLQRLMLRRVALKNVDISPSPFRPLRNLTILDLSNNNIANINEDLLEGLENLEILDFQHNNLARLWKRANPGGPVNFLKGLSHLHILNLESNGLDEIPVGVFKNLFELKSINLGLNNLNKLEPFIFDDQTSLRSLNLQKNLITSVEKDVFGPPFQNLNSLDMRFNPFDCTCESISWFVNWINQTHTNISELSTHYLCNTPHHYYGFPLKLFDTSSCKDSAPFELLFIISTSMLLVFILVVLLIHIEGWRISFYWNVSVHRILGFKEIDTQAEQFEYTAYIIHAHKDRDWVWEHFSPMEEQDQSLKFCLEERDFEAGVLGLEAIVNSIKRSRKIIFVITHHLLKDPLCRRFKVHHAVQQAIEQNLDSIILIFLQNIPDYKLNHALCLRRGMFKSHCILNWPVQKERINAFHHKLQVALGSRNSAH
As to the kind of experiment: Inhibition of TRIF recruitment to TLR3 in C57BL/6 mouse BMDM cells assessed as inhibition of pI:pC-induced p38 MAPK activity up to 90 mins. Format: cell-based. The method in brief:
(§1)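 Bone marrow macrophages from C57BL/6 mice, grown in 70% growth medium (DMEM, 10% FBS) plus 30% L929-conditioned medium and given fresh medium 12-14 h before stimulation. Stimuli: IL-1 40 ng/ml, HKSA ~10^8 cfu/ml, pI:pC 50 μg/ml or CpG 10 μg/ml, ± compound at 10 μM (final) added from a 200x DMSO stock. IκBα and p38 profiled by immunoblot. Three independent experiments, quantitated and normalized.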

Assay [2] deals with T2, Interleukin-1 receptor type 1 (Mus musculus) (UniProt P13504).
T2 sequence (whole entry): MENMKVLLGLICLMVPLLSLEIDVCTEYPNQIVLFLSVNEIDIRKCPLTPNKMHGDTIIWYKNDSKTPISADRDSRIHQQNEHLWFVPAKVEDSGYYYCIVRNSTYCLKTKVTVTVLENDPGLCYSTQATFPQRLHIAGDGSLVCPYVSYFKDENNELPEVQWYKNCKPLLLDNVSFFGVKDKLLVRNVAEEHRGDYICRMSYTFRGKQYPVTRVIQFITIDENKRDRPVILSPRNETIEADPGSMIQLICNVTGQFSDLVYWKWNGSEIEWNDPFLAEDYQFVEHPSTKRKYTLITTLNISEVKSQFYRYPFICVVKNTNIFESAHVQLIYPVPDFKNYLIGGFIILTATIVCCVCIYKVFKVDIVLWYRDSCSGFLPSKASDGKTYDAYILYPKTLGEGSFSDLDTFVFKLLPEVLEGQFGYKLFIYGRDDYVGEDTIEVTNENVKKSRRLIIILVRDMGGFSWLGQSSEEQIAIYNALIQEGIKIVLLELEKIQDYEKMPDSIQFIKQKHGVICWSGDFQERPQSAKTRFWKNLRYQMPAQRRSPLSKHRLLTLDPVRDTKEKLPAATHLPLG
As to the kind of experiment: Inhibition of MyD88 recruitment to IL-1R in C57BL/6 mouse BMDM cells assessed as inhibition of IL-1-induced IkappaBalpha degradation up to 90 mins by Western blot analysis. In kind it is cell-based. In short, it runs like this: as §1
(In western blotting, separated proteins are transferred to a membrane and probed.)

For the molecule `O=C(CCCCCN1C(=O)C=CC1=O)Oc1ccc2cc(C(C(=O)NCc3ccccc3)N(C(=O)Cc3ccc4c(c3)OCO4)C3CC3)ccc2c1` (configuration not stated), the inhibition result in assay [1] was “inactive”. The inhibition result in assay [2] is “Active”.

Source of the values: ChEMBL document CHEMBL2203171, “The use of small molecule probes to study spatially separated stimulus-induced signaling pathways” (Bioorg Med Chem Lett, 2012).
